# Source: article PMC9624268 (Translational Vision Science & Technology, 2022)
# Where two headings read alike, the source gives them in different places.
# How the values were obtained:
# [1] = system: rodent factor D; settings: stated in discussion, no reference given; cited from earlier work
# [2] = type: in vivo, rabbit
# [3] = GLP toxicology study, ophthalmic findings in rats; type: in vivo, rat; settings: oral administration, 1 month, 3 months, 6 months
# [4] = GLP toxicology study, ophthalmic findings and ERG in dogs; type: in vivo, dog
# [5] = type: in vivo, rabbit; remark: listed apart in the source
# [6] = type: in vivo, rat; settings: single oral dose 20 mg/kg
# Summary of the method: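 Male pigmented Long–Evans rats (n = 10) got a single oral dose of 20 mg/kg [14C]-labelled test compound in PEG 400:saline:DMSO 60:36.3:3.7 (v:v:v), prepared on the day of dosing. Frozen carcasses were cut into ~40 μm sagittal sections and imaged at 50 μm resolution. Densitometry gave μg equivalents/g, and tissue t1/2 came from noncompartmental analysis.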
# [7] = type: in vivo, rat; settings: albino rats, single oral dose 20 mg/kg, whole-body autoradiography
# Summary of the method: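 Male albino Wistar Han rats (n = 3) got a single oral dose of 20 mg/kg [14C]-labelled test compound. It was suspended on the day of dosing in PEG 400:saline:DMSO 60:36.3:3.7 (v:v:v). Carcasses were frozen in hexane/dry ice, stored at or below −20°C, and cut into ~40 μm sagittal sections. Imaging was at 50 μm resolution. Radioactivity was quantified by image densitometry as μg equivalents/g.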
# [8] = system: choroidal neovascularization; settings: mice, cited from earlier work
# [9] = pigmented rats, single oral dose 10 mg/kg; cited from earlier work
compound,measurement,setting,value
CC(=O)c1nn(CC(=O)N2C[C@H](F)C[C@H]2C(=O)Nc2cccc(Br)n2)c2ccc(-c3cnc(C)nc3)cc12 [Danicopan],inhibitory effect on rodent factor D,[1],lack of an inhibitory effect
same,AUClast,"[2]; DB rabbit, single oral dose 15 mg/kg, choroid/BrM/RPE, mean","37,400 h·ng/g"
same,AUClast,"[2]; DB rabbit, single oral dose 15 mg/kg, neural retina, mean",998 ng·h/g
same,MRTlast,"[2]; DB rabbit, single oral dose 15 mg/kg, neural retina, mean, 15 mg/kg",7.83 h
same,"dose-exposure relationship, plasma and neural retina","[2]; DB rabbits, 7.5, 15 and 50 mg/kg/dose twice daily for 15 days (data not shown)",approximate dose linearity
same,time through which exposure was detected in plasma after the last dose,"[2]; DB rabbits, 7.5, 15 and 50 mg/kg/dose twice daily for 15 days, plasma",24 h
same,"dose-exposure relationship, choroid/BrM/RPE","[2]; DB rabbits, between 15 and 50 mg/kg/dose twice daily for 15 days (data not shown)",less-than-dose proportionality
same,Cmax,"[2]; Dutch Belted, rabbit, choroid/BrM/RPE, po, 15 mg/kg, DB rabbit, single oral dose 15 mg/kg, mean",917 ng/g
same,MRT last,"[2]; Dutch Belted, rabbit, choroid/BrM/RPE, po, 15 mg/kg, MRTlast, DB rabbit, single oral dose 15 mg/kg, mean",49.7 h
same,Cmax,"[2]; Dutch Belted, rabbit, neural retina, po, 15 mg/kg, DB rabbit, single oral dose 15 mg/kg, mean",145 ng/g
same,clinical or histopathological ophthalmic findings,[3],no clinical or histopathological ophthalmic findings
same,clinical or histopathological ophthalmic findings,"[4]; oral administration, 14 days, 3 months, 9 months, GLP",no clinical or histopathological ophthalmic findings
same,electroretinography (ERG) abnormalities,"[4]; week 38, compared to pretreatment ERG",no abnormalities were detected
same,AUClast,"[5]; NZW rabbit, single oral dose 15 mg/kg, choroid/BrM/RPE, mean",1010 ng·h/g
same,AUClast,"[5]; NZW rabbit, single oral dose 15 mg/kg, neural retina, mean",665 ng·h/g
same,MRT last,"[5]; New Zealand White, rabbit, choroid/BrM/RPE, po, 15 mg/kg",5.87 h
same,Cmax,"[5]; New Zealand White, rabbit, choroid/BrM/RPE, po, 15 mg/kg, NZW rabbit, single oral dose 15 mg/kg, mean",172 ng/g
same,MRT last,"[5]; New Zealand White, rabbit, neural retina, po, 15 mg/kg",1.49 h
same,Cmax,"[5]; New Zealand White, rabbit, neural retina, po, 15 mg/kg, NZW rabbit, single oral dose 15 mg/kg, mean",200 ng/g
same,MRT last,"[5]; New Zealand White, rabbit, plasma, po, 15 mg/kg",4.01 h
same,AUC(0-t),"[5]; New Zealand White, rabbit, plasma, po, 15 mg/kg, AUClast, NZW rabbit, single oral dose 15 mg/kg, mean",1430 ng·h/mL
same,Cmax,"[5]; New Zealand White, rabbit, plasma, po, 15 mg/kg, NZW rabbit, single oral dose 15 mg/kg, mean",310 ng/mL
[^14C]-danicopan,time postdose at which radioactivity remained quantifiable in uveal tract,"[6]; pigmented rats, uveal tract (28 days)",672 h
same,radioactivity in most tissues at 24 hours postdose,"[6]; pigmented rats, whole-body autoradiography",nonquantifiable
same,radioactivity in plasma and whole blood,[6]; after 8 hours postdose,undetectable
same,radioactivity in most tissues at 24 hours postdose,[7],nonquantifiable
Cc1ccc(Nc2nccc(N(C)c3ccc4c(C)n(C)nc4c3)n2)cc1S(N)(=O)=O [Pazopanib],plasma levels,[8]; 3 days after a single loading dose 10 mg/kg,undetectable
same,choroidal neovascularization lesion size,"[8]; single loading dose 10 mg/kg, up to 2 weeks after choroidal neovascularization induction",significantly reduced
same,time detected in melanin-containing tissues including the uveal tract,[9],up to 35 days
